Results as given in ChEMBL document CHEMBL1128220, “Syntheses and antimalarial activities of N-substituted 11-azaartemisinins” (J Med Chem, 1995).

Key:
[1] = system: Mus musculus; assay: In vivo study of compound in mice was determined by no. of dead mice after 16 days post infection at the dose of 8 mg/kg/day; type: ADME, organism-based; settings: 384 h
Outline: (§1)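 Mice infected with Plasmodium berghei were dosed in mg/kg/day, from 0 for untreated controls up to 256. Deaths were logged by the day postinfection on which they occurred. Surviving mice were counted 60 days after infection. Treated groups held 5 or 7 mice.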

[2] = system: Mus musculus; assay: In vivo study of compound in mice was determined by no. of dead mice after 15 days post infection at the dose of 8 mg/kg/day; type: ADME, organism-based; settings: 360 h; outline: as §1
[3] = system: Mus musculus; assay: In vivo study of compound in mice was determined by no. of dead mice after 19 days post infection at the dose of 8 mg/kg/day; type: ADME, organism-based; settings: 456 h; outline: as §1
[4] = system: Mus musculus; assay: In vivo study of Plasmodium berghei in mice (Mus musculus) was determined by number of dead mice (Mus musculus) after 20 days post infection at the dose of 8 mg/kg/day; type: ADME, organism-based; settings: 480 h; outline: as §1
[5] = system: Plasmodium falciparum; assay: In vitro antimalarial activity for chloroquine-resistant Plasmodium falciparum FCR3 relative to artemisinin; type: functional
[6] = system: Mus musculus; assay: Number of mice alive 60 days after infection at the dose of 8 mg/kg/day among the 5 mice tested; type: functional; outline: as §1
[7] = system: Mus musculus; assay: Number of mice alive 60 days after infection at the dose of 32 mg/kg/day among the 5 mice tested; type: functional; outline: as §1
[8] = system: Mus musculus; assay: In vivo study of compound in mice was determined by no. of dead mice after 26 days post infection at the dose of 8 mg/kg/day; type: ADME, organism-based; settings: 624 h; outline: as §1
[9] = system: Mus musculus; assay: Number of mice alive 60 days after infection at the dose of 128 mg/kg/day among the 5 mice tested; type: functional; outline: as §1
[10] = system: Mus musculus; assay: Number of mice alive 60 days after infection at the dose of 64 mg/kg/day among the 7 mice tested; type: functional; outline: as §1
[11] = system: Mus musculus; assay: Number of mice alive 60 days after infection at the dose of 256 mg/kg/day among the 7 mice tested; type: functional; outline: as §1
[12] = system: Mus musculus; assay: In vivo study of compound in mice was determined by no. of dead mice after 18 days post infection at the dose of 4 mg/kg/day; type: ADME, organism-based; settings: 432 h; outline: as §1
[13] = system: Mus musculus; assay: In vivo study of compound in mice was determined by no. of dead mice after 12 days post infection at the dose of 4 mg/kg/day; type: ADME, organism-based; settings: 288 h; outline: as §1
[14] = system: Mus musculus; assay: In vivo study of compound in mice was determined by no. of dead mice after 8 days post infection at the dose of 4 mg/kg/day; type: ADME, organism-based; settings: 192 h; outline: as §1
[15] = system: Mus musculus; assay: In vivo study of compound in mice was determined by no. of dead mice after 9 days post infection at the dose of 4 mg/kg/day; type: ADME, organism-based; settings: 216 h; outline: as §1
[16] = system: Mus musculus; assay: In vivo study of compound in mice was determined by no. of dead mice after 16 days post infection at the dose of 4 mg/kg/day; type: ADME, organism-based; settings: 384 h; outline: as §1
[17] = system: Mus musculus; assay: In vivo study of compound in mice was determined by no. of dead mice after 11 days post infection at the dose of 4 mg/kg/day; type: ADME, organism-based; settings: 264 h; outline: as §1
[18] = system: Mus musculus; assay: Number of mice alive 60 days after infection at the dose of 4 mg/kg/day among the 7 mice tested; type: functional; outline: as §1
[19] = system: Mus musculus; assay: Number of mice alive 60 days after infection at the dose of 16 mg/kg/day among the 7 mice tested; type: functional; outline: as §1
[20] = system: Mus musculus; assay: In vivo study of compound in mice was determined by no. of dead mice after 18 days post infection at the dose of 16 mg/kg/day; type: ADME, organism-based; settings: 432 h; outline: as §1
[21] = system: Mus musculus; assay: In vivo study of Plasmodium berghei in mice (Mus musculus) was determined by number of dead mice (Mus musculus) after 14 days post infection at the dose of 8 mg/kg/day; type: ADME, organism-based; settings: 336 h; outline: as §1
[22] = system: Mus musculus; assay: In vivo study of control in mice was determined by no. of dead mice after 7 days post infection at the dose of 0 mg/kg/day; type: ADME, organism-based; settings: 168 h; outline: as §1
[23] = system: Mus musculus; assay: In vivo study of Plasmodium berghei in mice (Mus musculus) was determined by number of dead mice (Mus musculus) after 12 days post infection at the dose of 32 mg/kg/day; type: ADME, organism-based; settings: 288 h; outline: as §1
[24] = system: Mus musculus; assay: Number of mice alive 60 days after infection at the dose of 8 mg/kg/day among the 7 mice tested; type: functional; outline: as §1
[25] = system: Mus musculus; assay: In vivo study of Plasmodium berghei in mice (Mus musculus) was determined by number of dead mice (Mus musculus) after 19 days post infection at the dose of 32 mg/kg/day; type: ADME, organism-based; settings: 456 h; outline: as §1
[26] = system: Mus musculus; assay: In vivo study of control in mice was determined by no. of dead mice after 9 days post infection at the dose of 0 mg/kg/day; type: ADME, organism-based; settings: 216 h; outline: as §1
[27] = system: Mus musculus; assay: In vivo study of control in mice was determined by no. of dead mice after 8 days post infection at the dose of 0 mg/kg/day; type: ADME, organism-based; settings: 192 h; outline: as §1
[28] = system: Mus musculus; assay: Number of mice alive 60 days after infection at the dose of 32 mg/kg/day among the 7 mice tested; type: functional; outline: as §1
[29] = system: Mus musculus; assay: Number of mice alive 60 days after infection at the dose of 128 mg/kg/day among the 7 mice tested; type: functional; outline: as §1
[30] = system: Mus musculus; assay: In vivo study of Plasmodium berghei in mice (Mus musculus) was determined by number of dead mice (Mus musculus) after 17 days post infection at the dose of 128 mg/kg/day; type: ADME, organism-based; settings: 408 h; outline: as §1
[31] = system: Mus musculus; assay: In vivo study of Plasmodium berghei in mice (Mus musculus) was determined by number of dead mice (Mus musculus) after 20 days post infection at the dose of 32 mg/kg/day; type: ADME, organism-based; settings: 480 h; outline: as §1
[32] = system: Mus musculus; assay: In vivo study of control in mice was determined by no. of dead mice after 10 days post infection at the dose of 0 mg/kg/day; type: ADME, organism-based; settings: 240 h; outline: as §1
[33] = system: Mus musculus; assay: In vivo study of Plasmodium berghei in mice (Mus musculus) was determined by number of dead mice (Mus musculus) after 27 days post infection at the dose of 32 mg/kg/day; type: ADME, organism-based; settings: 648 h; outline: as §1
[34] = system: Mus musculus; assay: In vivo study of Plasmodium berghei in mice (Mus musculus) was determined by number of dead mice (Mus musculus) after 13 days post infection at the dose of 8 mg/kg/day; type: ADME, organism-based; settings: 312 h; outline: as §1
[35] = system: Mus musculus; assay: Number of mice alive 60 days after infection at the dose of 0 mg/kg/day among the 7 mice tested; type: functional; outline: as §1
[36] = system: Mus musculus; assay: In vivo study of Plasmodium berghei in mice (Mus musculus) was determined by number of dead mice (Mus musculus) after 18 days post infection at the dose of 32 mg/kg/day; type: ADME, organism-based; settings: 432 h; outline: as §1
[37] = system: Mus musculus; assay: In vivo study of Plasmodium berghei in mice (Mus musculus) was determined by number of dead mice (Mus musculus) after 16 days post infection at the dose of 8 mg/kg/day; type: ADME, organism-based; settings: 384 h; outline: as §1

In the case of `C[C@@H]1CCC2[C@@H](C)C(=O)N(CC=O)[C@@H]3O[C@@]4(C)CC[C@@H]1[C@@]23OO4` (some centres not stated), the “No. of dead mice” value [1] is reported as 1, the “No. of dead mice” value [2] is reported as 1 and the “No. of dead mice” value [3] is reported as 1. The “No. of dead mice” value [4] was 1, the Relative activity [5] was 26 and the “No. of mice alive” value [6] was 0. For the same compound, the “No. of mice alive” value [7] was 5, the “No. of dead mice” value [8] was 1 and the “No. of mice alive” value [9] was 5.
With `CO[C@@]1(C)CC[C@@H]2C3C(CC[C@H]2C)[C@@H](C)C(=O)N[C@@H]3O1` (some centres not stated) the Relative activity [5] was 0.01.
For `C[C@@H]1CCC2[C@@H](C)C(=O)N[C@@H]3O[C@@]4(C)CC[C@@H]1[C@@]23OO4` (some centres not stated), the Relative activity [5] was 1.
With `C[C@@H]1CCC2[C@@H](C)C(=O)N(C)[C@@H]3O[C@@]4(C)CC[C@@H]1[C@@]23OO4` (some centres not stated) the Relative activity [5] was 2.6.
With `CO[C@@]1(C)CC[C@@H]2C3C(CC[C@H]2C)[C@@H](C)C(=O)N(CC(C)(C)C)[C@@H]3O1` (some centres not stated) the Relative activity [5] was 0.001.
Compound `CO[C@@]1(C)CC[C@@H]2C3C(CC[C@H]2C)[C@@H](C)C(=O)N(Cc2ccccn2)[C@@H]3O1` (some centres not stated) has a Relative activity [5] of 0.008.
Work on `C[C@@H]1CCC2[C@@H](C)C(=O)N(Cc3cccs3)[C@@H]3O[C@@]4(C)CC[C@@H]1[C@@]23OO4` (some centres not stated) yielded a Relative activity [5] of 1.1.
For `C[C@@H]1CCC2[C@@H](C)C(=O)N(Cc3ccccn3)[C@@H]3O[C@@]4(C)CC[C@@H]1[C@@]23OO4` (some centres not stated), the Relative activity [5] was 22.
In the case of `C[C@@H]1CCC2[C@@H](C)C(=O)N(Cc3ccco3)[C@@H]3O[C@@]4(C)CC[C@@H]1[C@@]23OO4` (some centres not stated), the Relative activity [5] is reported as 1.
`C=CCN1C(=O)[C@H](C)C2CC[C@@H](C)[C@@H]3CC[C@@]4(C)OO[C@@]23[C@H]1O4` (some centres not stated) was tested, and the Relative activity [5] was 0.8.
With `CCOC1O[C@@H]2O[C@@]3(C)CC[C@H]4[C@H](C)CCC([C@H]1C)[C@@]24OO3` (some centres not stated) the “No. of mice alive” value [10] was 7, the “No. of mice alive” value [11] was 7 and the “No. of dead mice” value [12] was 2. For the same compound, the “No. of dead mice” value [13] was 1, the “No. of dead mice” value [14] was 1 and the “No. of dead mice” value [15] was 1. The “No. of dead mice” value [16] was 1, the “No. of dead mice” value [17] was 1 and the “No. of mice alive” value [18] was 0. For the same compound, the “No. of mice alive” value [19] was 6 and the “No. of dead mice” value [20] was 1.
`C[C@@H]1CCC2[C@@H](C)C(=O)N(CC(C)(C)C)[C@@H]3O[C@@]4(C)CC[C@@H]1[C@@]23OO4` (some centres not stated) gave a Relative activity [5] of 9.
For `C[C@@H]1CC[C@H]2[C@@H](C)C(=O)O[C@@H]3O[C@@]4(C)CC[C@@H]1[C@]32OO4` [ARTEMISININ], the “No. of dead mice” value [21] was 2, the “No. of dead mice” value [22] was 3 and the “No. of dead mice” value [23] was 1. The “No. of mice alive” value [24] was 0, the “No. of dead mice” value [25] was 1 and the “No. of dead mice” value [26] was 1. For the same compound, the “No. of dead mice” value [27] was 2, the “No. of mice alive” value [28] was 2 and the “No. of mice alive” value [29] was 6. For the same compound, the “No. of dead mice” value [30] was 1, the “No. of dead mice” value [31] was 1 and the “No. of dead mice” value [32] was 1. For the same compound, the “No. of dead mice” value [33] was 1, the “No. of dead mice” value [34] was 1 and the “No. of mice alive” value [35] was 0. The “No. of dead mice” value [36] was 1 and the “No. of dead mice” value [37] was 2.
